According to paper PMC3582033 (Cell, 2011):
Each block holds one compound with its values, some of them ahead of it.

Experiments:
[1] = test system: Gsc, Mixl1, Smad7, Skil, SerpinE1, Lefty1 expression in mESCs; assay: qRT-PCR of activin/nodal target genes in mESCs / embryoid bodies; type: cell-based, mouse
Summary of the method: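 E14Tg2a.IV mESCs were kept feeder-free with LIF; Trim33-null lines were kept on MEFs. Variants were Trim33 knockdown by lentiviral shRNA, Smad2/3-depleted, Smad4-null, or reconstituted with TRIM33 constructs. Embryoid bodies formed for 2.5 days, then received activin A (50 ng/ml) or SB431542 (10 μM) for 2 h. Total RNA went to qRT-PCR. Mean ± S.D. of quadruplicates, three independent experiments.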

TRIM33 PHD-Bromo = target: T1, TRIM33 PHD-Bromo (Homo sapiens, UniProt Q9UPN9); assay: ITC binding of H3; details: versus H3(1-28) (KD=0.46 μM)
T1 sequence (Q9UPN9 882-1087 limits assumed): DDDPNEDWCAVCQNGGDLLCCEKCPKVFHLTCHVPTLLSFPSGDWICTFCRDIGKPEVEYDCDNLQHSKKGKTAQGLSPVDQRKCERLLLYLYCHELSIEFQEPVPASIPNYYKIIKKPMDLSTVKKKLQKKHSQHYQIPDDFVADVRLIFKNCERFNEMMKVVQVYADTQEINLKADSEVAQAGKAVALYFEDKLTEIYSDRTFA

HaCaT keratinocytes [2] = assay: TGF-β gene responses in HaCaT; type: cell-based, human; details: qRT-PCR
HaCaT keratinocytes [3] = details: and our unpublished work, ref Gomis et al., 2006; cited from earlier work
MDA-MB-231 cells = assay: Luciferase reporter, repeats of Smad binding element; type: cell-based, human; details: SBE repeats
[4] = test system: MDA-MB-231 breast carcinoma cells; assay: TGF-β gene responses in MDA-MB-231; type: cell-based, human; details: qRT-PCR, MDA-MB-231, TRIM33 depletion
HaCaT cells = assay: Luciferase reporter, SERPINE1; type: cell-based, human; details: SERPINE1 (PAI1) element
[5] = test system: MDA-MB-231 breast carcinoma cells; details: and our unpublished work, ref Gomis et al., 2006; cited from earlier work
[6] = test system: Smad4 at Gsc and Mixl1 promoters; assay: ChIP of Smad4 at Gsc / Mixl1 promoters; type: cell-based, mouse; details: EBs day 2.5, activin 2 h
Summary of the method: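 Wild-type, shRNA Trim33-depleted or TRIM33-reconstituted mESCs formed EBs for 2.5 days, then 2 h with activin A (50 ng/ml) or SB431542 (10 μM). Cells were crosslinked in 1% formaldehyde at 37 °C for 10 min and quenched in 0.125 M glycine. Anti-Smad4 ChIP was read by absolute qPCR of Gsc (−0.4 kb) and Mixl1 (−0.5/−0.2 kb) as % input. Mean ± S.D. of quadruplicates, three experiments.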

[7] = test system: TRIM33 at Gsc and Mixl1 promoters; assay: ChIP of TRIM33 at Gsc / Mixl1 promoters; type: cell-based, mouse
Summary of the method: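 EBs (day 2.5) came from wild-type, Trim33-depleted, Smad2/3-depleted or Smad4-null mESCs. They were given activin A (50 ng/ml) or SB431542 (10 μM) for 2 h. Formaldehyde crosslinking (1%, 37 °C, 10 min) was quenched with glycine. Anti-TRIM33 ChIP used a kit, with absolute qPCR of Gsc/Mixl1 promoter regions reported as % input. Mean ± S.D. of quadruplicates, at least three experiments.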

[8] = test system: HP1γ at Gsc and Mixl1 promoters; assay: ChIP of HP1γ at Gsc and Mixl1 promoters; type: cell-based, mouse; details: wild type and Trim33-null EBs day 2.5, activin 2 h
Summary of the method: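 Mouse E14Tg2a.IV ESCs (feeder-free, LIF) and Trim33-null ESCs (C57Bl/6J, on MEFs) formed EBs for 2.5 days, then got activin or SB for 2 h. HP1γ or no-antibody ChIP used a kit. Absolute qPCR covered Gsc −2.3 kb and Mixl1 −0.2/−0.5 kb, as % input. Mean ± S.D. of quadruplicates.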

[9] = test system: TRIM33-Smad2/3 complex in mESCs; assay: Smad2/3 co-immunoprecipitation, TRIM33-Smad2/3 complex formation; type: cell-based, mouse
[10] = test system: Smad4-Smad2/3 complex in mESCs; assay: Smad2/3 co-immunoprecipitation, Smad4-Smad2/3 complex formation; type: cell-based, mouse
[11] = test system: activin responsive genes in EBs; assay: Genome-wide transcriptomic analysis; type: cell-based, mouse; details: >3 fold change
[12] = test system: histone H3 modified residues at Gsc and Mixl1 promoters; assay: ChIP of histone H3 marks at Gsc and Mixl1 promoters; type: cell-based, mouse; details: activin
Summary of the method: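 Histone-mark ChIP used day-2.5 mESC embryoid bodies treated with activin A (50 ng/ml) or SB431542 (10 μM). Cells were fixed with 1% formaldehyde (37 °C, 10 min) and quenched with glycine. Antibodies recognised modified H3 residues; protein A/G beads alone served as negative controls. Mono-nucleosome templates came from micrococcal nuclease digestion. Absolute qRT-PCR, percent of input. Mean ± S.D. of quadruplicates, ≥3 experiments.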

[13] = test system: RNA Pol II at Gsc and Mixl1 promoters; assay: ChIP of RNA Pol II at Gsc and Mixl1 promoters; type: cell-based, mouse; details: Gsc -0.1 kb, Mixl1 -0.2 kb, EBs day 2.5, activin 2 h
Summary of the method: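 Mouse ESC embryoid bodies at day 2.5 (wild type or Trim33-null) received activin or SB431542 for 2 h. ChIP used anti-RNA Pol II. qRT-PCR read Gsc −0.1 kb and Mixl1 −0.2 kb as percent of input. Mean ± S.D. of quadruplicates, two independent experiments.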

Compound: NC(=O)c1ccc(-c2nc(-c3ccc4c(c3)OCO4)c(-c3ccccn3)[nH]2)cc1 [SB431542, reference compound]
sensitivity of endogenous nodal-like factor responses to SB431542 ([1]; mESC EBs, SB431542 10 μM): SB431542-sensitive

enhancement of binding relative to H3(1-28) (TRIM33 PHD-Bromo): 2.3 fold
Compound: H3(1-28) acetylation of K18: H3(1-28) with acetylation of K18

Compound: TGF-β
TGF-β response of SMAD7, SKIL and SERPINE1 on TRIM33 depletion (HaCaT keratinocytes [2]): did not significantly alter the TGF-β response
most TGF-β responses on RNAi depletion of Smad2/3 and Smad4 or TRIM33 (HaCaT keratinocytes [3]): inhibited by RNAi-mediated depletion of Smad2/3 and Smad4, but not by depletion of TRIM33
reporter response on TRIM33 depletion (MDA-MB-231 cells): increased the activity of these constructs
TGF-β response of SMAD7, SKIL and SERPINE1 on TRIM33 depletion [4]: did not significantly alter the TGF-β response
reporter response on TRIM33 depletion (HaCaT cells): increased the activity of these constructs
most TGF-β responses on RNAi depletion of Smad2/3 and Smad4 or TRIM33 [5]: inhibited by RNAi-mediated depletion of Smad2/3 and Smad4, but not by depletion of TRIM33

level of Pol II binding to initiator region [13]: increase in the level of Pol II binding
Compound: activin: recombinant activin A (R&D Systems), ligand sharing receptors with nodal
Smad4 ChIP binding, Gsc [6]: Activin-dependent binding of Smad4 occurred only at the ARE
TRIM33 ChIP binding, Mixl1 ([7]; EBs day 2.5, activin 2 h): Activin-dependent binding of TRIM33 occurred near the Mixl1 ARE
activin-dependent TRIM33 binding on Smad2/3 depletion, Mixl1 ([7]; depletion of Smad2/3): inhibited the activin-dependent binding of TRIM33
activin-induced TRIM33 binding, effect of Smad4 ([7]; wild-type versus Smad4-null ESCs): enhanced the activin-induced binding of TRIM33 to its sites
responsiveness to activin ([1]; Cripto/cryptic-depleted cells): remained responsive to activin
induction of Gsc, Mixl1, Smad7 ([1]; RNAi-mediated depletion of TRIM33, EB 2.5 days, activin 2 h): strongly blunted the induction of Gsc and Mixl1 but not that of Smad7
Gsc, Mixl1 and Smad7 responses to added activin ([1]; Smad4-null or Smad2/3-depleted mESCs, EB 2.5 days, 2 h): lacked Gsc, Mixl1 and Smad7 responses
Gsc and Mixl1 responses ([1]; TRIM33-depleted cells reconstituted with shRNA-insensitive TRIM33 vector): restored the Gsc and Mixl1 responses
expression of Smad7, Skil and SerpinE1 ([1]; Trim33-null ESC lines, activin): stimulated the expression of the common Smad2/3 target genes
Lefty1 induction by activin ([1]; Trim33-null mESCs, Smad4-null mESCs depleted of TRIM33): blunted
expression of Gsc and Mixl1 ([1]; two independent Trim33-null ESC lines, activin): failed to stimulate the expression of Gsc and Mixl1
HP1γ binding to TRIM33 target regions [8]: inhibited by activin addition in a TRIM33-dependent manner
formation of TRIM33-Smad2/3 complex, Smad4 requirement ([9]; Smad4-null mESCs): did not require Smad4
t1/2 of TRIM33-Smad2/3 complex formation ([9]; mESCs, activin A 50 ng/ml): ~30 min
formation of Smad4-Smad2/3 complex on TRIM33 depletion ([10]; TRIM33 shRNA or knock-out mESCs): did not inhibit the formation of the Smad4-Smad2/3 complex
t1/2 of Smad4-Smad2/3 complex formation ([10]; mESCs, activin A 50 ng/ml): ~30 min
total activin gene responses ([11]; p<0.05): 407 responses
activin gene responses requiring both Smad4 and TRIM33 ([11]; p<0.05, of 407 responses): 333 responses
level of H3K18ac ([12]; TRIM33 binding regions and throughout Gsc and Mixl1 promoters): rapid, marked increase in the level of H3K18ac
levels of H3K14ac and H3K23ac [12]: increased by activin
level of H3K9me3 ([12]; throughout these regions of Gsc and Mixl1 promoters): did not affect the level of H3K9me3
